Data: ChEMBL document CHEMBL1148326, “Chemometric studies on the bactericidal activity of quinolones via an extended VolSurf approach” (2004)

Experiments:
Format in all cases: functional
[1] = system: Enterococcus faecalis; assay: Antibacterial activity evaluated against Enterococcus faecalis
How it was run: (§1)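 MIC against aerobic bacteria, measured at Bayer AG, by standard agar dilution or broth microdilution per NCCLS M7-A5 guidelines. MIC taken as lowest concentration visibly inhibiting growth after in vitro incubation, read when untreated culture growth becomes visible; expressed as log 1/C.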

[2] = system: Escherichia coli; assay: Antibacterial activity was evaluated against Escherichia coli; how it was run: as §1
[3] = system: Pseudomonas aeruginosa; assay: Antibacterial activity was evaluated against Pseudomonas aeruginosa; how it was run: as §1
[4] = system: Staphylococcus aureus; assay: Antibacterial activity was evaluated against Staphylococcus aureus; how it was run: as §1

CC(C)(C)n1cc(C(=O)O)c(=O)c2cc(F)c(N3CCNCC3)cc21
Log 1/C [1]: 6.44
Log 1/C [2]: 7.06
Log 1/C [3]: 6.14
Log 1/C [4]: 6.44

O=C(O)c1c(=O)c2cc(F)c(N3C[C@@H]4CCCN[C@@H]4C3)c3c2n2c(csc12)CS3
Log 1/C [1]: 6.54
Log 1/C [2]: 7.16
Log 1/C [3]: 5.63
Log 1/C [4]: 6.86

CN1CCN(c2c(F)cc3c(=O)c(C(=O)O)cn4c3c2OC(C(C)(C)C)=C4)CC1
Log 1/C [1]: 4.14
Log 1/C [2]: 4.44
Log 1/C [3]: 3.53
Log 1/C [4]: 3.84

CNn1cc(C(=O)O)c(=O)c2cc(F)c(N3CCN(C)CC3)cc21 [AMIFLOXACIN]
Log 1/C [1]: 4.92
Log 1/C [2]: 6.75
Log 1/C [3]: 5.83
Log 1/C [4]: 5.52

CO/N=C/Cn1cc(C(=O)O)c(=O)c2cc(F)c(N3C[C@@H]4CCCN(C)[C@@H]4C3)c(F)c21
Log 1/C [1]: 4.42
Log 1/C [2]: 5.62
Log 1/C [3]: 4.42
Log 1/C [4]: 5.62

O=C(O)c1cn(C2CC2)c2c(F)c(N3C4CCC3CC4)c(F)cc2c1=O
Log 1/C [1]: 5.26
Log 1/C [2]: 5.86
Log 1/C [3]: 4.35
Log 1/C [4]: 5.86

O=C(O)c1cn(C2CC2)c2c(F)c(N3C[C@@H]4OCCN[C@@H]4C3)c(F)c(Br)c2c1=O
Log 1/C [1]: 5.37
Log 1/C [2]: 6.58
Log 1/C [3]: 4.47
Log 1/C [4]: 6.27

N[C@@]12C=CC=CC1CN(c1c(F)cc3c(=O)c(C(=O)O)cn([C@@H]4C[C@@H]4F)c3c1Cl)C2 (some centres not stated)
Log 1/C [1]: 7.16
Log 1/C [2]: 8.06
Log 1/C [3]: 6.56
Log 1/C [4]: 8.06

C[C@@H]1CN(c2c(F)c(N)c3c(=O)c(C(=O)O)cn(C4CC4)c3c2F)C[C@H](C)N1 [SPARFLOXACIN]
Log 1/C [1]: 6.2
Log 1/C [2]: 7.42
Log 1/C [3]: 5.59
Log 1/C [4]: 6.8

CN1CCN(c2nc3c(cc2Cl)c(=O)c(C(=O)O)cn3C2CC2)CC1
Log 1/C [1]: 4.35
Log 1/C [2]: 6.77
Log 1/C [3]: 4.96
Log 1/C [4]: 4.96

O=C(O)c1cn(C2CC2)c2cc(N3C[C@@H]4CCCN[C@@H]4C3)c(F)cc2c1=O
Log 1/C [1]: 6.21
Log 1/C [2]: 7.12
Log 1/C [3]: 5.92
Log 1/C [4]: 7.12

O=C(O)c1cn(C2CC2)c2cc(N3CCN(c4ncccn4)CC3)c(F)cc2c1=O
Log 1/C [1]: 4.71
Log 1/C [2]: 4.41
Log 1/C [3]: 3.5
Log 1/C [4]: 5.01

CO/N=C/Cn1cc(C(=O)O)c(=O)c2cc(F)c(N3CCN(C)CC3)c(F)c21
Log 1/C [1]: 3.49
Log 1/C [2]: 5.29
Log 1/C [3]: 4.39
Log 1/C [4]: 4.39

O=C(O)c1cn(C2CC2)c2cc(N3C(=O)C=CC3=O)c(F)cc2c1=O
Log 1/C [1]: 3.43
Log 1/C [2]: 3.43
Log 1/C [3]: 3.43
Log 1/C [4]: 3.43

O=C(O)c1cn(C2CC2)c2c(Cl)c(N3C[C@@H]4CCCN[C@@H]4C3)c(F)cc2c1=O
Log 1/C [1]: 7.16
Log 1/C [2]: 8.05
Log 1/C [3]: 6.25
Log 1/C [4]: 7.75

C[C@H]1COc2c(N3C[C@H]4CCCN[C@H]4C3)c(F)cc3c(=O)c(C(=O)O)cn1c23
Log 1/C [1]: 5.89
Log 1/C [2]: 6.19
Log 1/C [3]: 5.29
Log 1/C [4]: 5.89

CN1CCC[C@@H]2CN(c3c(F)cc4c(=O)c(C(=O)O)cn(C5CC5)c4c3Cl)C[C@@H]21
Log 1/C [1]: 6.23
Log 1/C [2]: 7.15
Log 1/C [3]: 5.32
Log 1/C [4]: 6.83

CC1CN(c2c(F)cc3c(=O)c(C(=O)O)cn(C4CC4)c3c2Cl)CC(C)N1 (configuration not stated)
Log 1/C [1]: 5.93
Log 1/C [2]: 7.16
Log 1/C [3]: 5.63
Log 1/C [4]: 6.54

C[C@H]1COc2c(N3C[C@@H]4CCCN[C@@H]4C3)c(F)cc3c(=O)c(C(=O)O)cn1c23
Log 1/C [1]: 6.19
Log 1/C [2]: 6.8
Log 1/C [3]: 5.59
Log 1/C [4]: 6.19

O=C(O)c1cn(C2CC2)c2cc(N3CCNCC3)c(F)cc2c1=O [CIPROFLOXACIN]
Log 1/C [1]: 6.16
Log 1/C [2]: 7.66
Log 1/C [3]: 6.77
Log 1/C [4]: 6.16

O=C(O)c1cn(C2CC2)c2cc(N3CCN(C(CO)(CO)CO)CC3)c(F)cc2c1=O
Log 1/C [1]: 4.13
Log 1/C [2]: 5.34
Log 1/C [3]: 3.53
Log 1/C [4]: 4.74

COc1c(N2CC3=C(CN(C)CC3)C2)c(F)cc2c(=O)c(C(=O)O)cn(C3CC3)c12
Log 1/C [1]: 6.52
Log 1/C [2]: 6.84
Log 1/C [3]: 5.32
Log 1/C [4]: 6.84

CCn1cc(C(=O)O)c(=O)c2cc(F)c(N3CCN(C)CC3)cc21 [PEFLOXACIN]
Log 1/C [1]: 5.52
Log 1/C [2]: 7.05
Log 1/C [3]: 5.82
Log 1/C [4]: 6.12

CC1=C(C)n2cc(C(=O)O)c(=O)c3c(F)c(F)c(N4CCN(C5CC5)CC4)c(c32)O1
Log 1/C [1]: 4.12
Log 1/C [2]: 4.12
Log 1/C [3]: 3.51
Log 1/C [4]: 4.42

CN1CCC[C@H]2CN(c3c(F)cc4c(=O)c(C(=O)O)cn(C5CC5)c4c3Cl)C[C@H]21
Log 1/C [1]: 6.84
Log 1/C [2]: 7.45
Log 1/C [3]: 5.62
Log 1/C [4]: 7.13

CN1CCN(c2c(F)cc3c(=O)c(C(=O)O)cn(CF)c3c2F)CC1
Log 1/C [1]: 5.55
Log 1/C [2]: 7.07
Log 1/C [3]: 5.85
Log 1/C [4]: 5.85

O=C(O)c1cn(C2CC2)c2c([N+](=O)[O-])c(N3CCOCC3)c(F)cc2c1=O
Log 1/C [1]: 4.67
Log 1/C [2]: 5.58
Log 1/C [3]: 3.77
Log 1/C [4]: 5.58

CC(=O)N1CCC[C@H]2CN(c3c(F)cc4c(=O)c(C(=O)O)cn(C5CC5)c4c3Cl)C[C@H]21
Log 1/C [1]: 5.65
Log 1/C [2]: 5.35
Log 1/C [3]: 3.84
Log 1/C [4]: 5.95

O=C(O)c1cn(C2CC2)c2cc(N3CCN(c4ccncc4)CC3)c(F)cc2c1=O
Log 1/C [1]: 4.71
Log 1/C [2]: 5.91
Log 1/C [3]: 3.5
Log 1/C [4]: 5.61

O=C(O)c1cn(C2CC2)c2c(Cl)c(N3CCCCC3)c(F)cc2c1=O
Log 1/C [1]: 6.79
Log 1/C [2]: 6.46
Log 1/C [3]: 5.26
Log 1/C [4]: 7.42

CN1CCN(c2cc3c(c(Cl)c2F)c(=O)c(C(=O)O)cn3C2CC2)CC1
Log 1/C [1]: 5.88
Log 1/C [2]: 7.1
Log 1/C [3]: 5.28
Log 1/C [4]: 6.48

O=C(O)c1cn(C2CC2)c2c(F)c(N3Cc4cccnc4C3)c(F)cc2c1=O
Log 1/C [1]: 7.73
Log 1/C [2]: 6.53
Log 1/C [3]: 5.02
Log 1/C [4]: 7.44

CCn1cc(C(=O)O)c(=O)c2cc(F)c(N3CCNCC3)cc21 [NORFLOXACIN]
Log 1/C [1]: 5.55
Log 1/C [2]: 6.76
Log 1/C [3]: 5.85
Log 1/C [4]: 5.55

O=C(O)c1cn(C2CCOCC2)c2cc(N3CCNCC3)c(F)cc2c1=O
Log 1/C [1]: 4.07
Log 1/C [2]: 3.77
Log 1/C [3]: 3.47
Log 1/C [4]: 4.07

O=C(O)c1cn(-c2ccc(F)cc2F)c2nc(N3C[C@@H]4CCCN[C@@H]4C3)c(F)cc2c1=O
Log 1/C [1]: 6
Log 1/C [2]: 7.5
Log 1/C [3]: 5.09
Log 1/C [4]: 6.59

CN1Cc2csc3c(C(=O)O)c(=O)c4cc(F)c(N5CCNCC5)c1c4n23
Log 1/C [1]: 6.49
Log 1/C [2]: 7.11
Log 1/C [3]: 5.89
Log 1/C [4]: 6.81

CC(C)(C)N1CCN(c2cc3c(cc2F)c(=O)c(C(=O)O)cn3C2CC2)CC1
Log 1/C [1]: 5.89
Log 1/C [2]: 7.1
Log 1/C [3]: 5.29
Log 1/C [4]: 6.19

N[C@@H]1CN(c2c(F)cc3c(=O)c(C(=O)O)cn([C@@H]4C[C@@H]4F)c3c2Cl)CC12CC2 [SITAFLOXACIN ANHYDROUS]
Log 1/C [1]: 7.45
Log 1/C [2]: 8.04
Log 1/C [3]: 6.84
Log 1/C [4]: 7.74

C#Cc1c(N2C[C@@H]3CCCN[C@@H]3C2)c(F)cc2c(=O)c(C(=O)O)cn(C3CC3)c12
Log 1/C [1]: 7.7
Log 1/C [2]: 7.7
Log 1/C [3]: 5.9
Log 1/C [4]: 7.7

O=C(O)c1cn(C2CC2)c2cc(N3C[C@H]4CCCN[C@H]4C3)c(F)cc2c1=O
Log 1/C [1]: 5.91
Log 1/C [2]: 6.82
Log 1/C [3]: 5.61
Log 1/C [4]: 6.21

O=C(O)c1cn(C2CC2)c2c(Cl)c(N3C[C@H]4CCCN[C@H]4C3)c(F)cc2c1=O
Log 1/C [1]: 6.85
Log 1/C [2]: 7.47
Log 1/C [3]: 5.65
Log 1/C [4]: 6.85

C=CCN1CCN(c2cc3c(cc2F)c(=O)c(C(=O)O)cn3C2CC2)CC1
Log 1/C [1]: 5.61
Log 1/C [2]: 6.82
Log 1/C [3]: 5.31
Log 1/C [4]: 6.21

CCn1cc(C(=O)O)c(=O)c2cc(F)c(N3CCNC(C)C3)c(F)c21 (configuration not stated) [LOMEFLOXACIN]
Log 1/C [1]: 5.24
Log 1/C [2]: 7.07
Log 1/C [3]: 5.85
Log 1/C [4]: 5.85

O=C(O)c1cn2c3c(c(N4CCN(C5CC5)CC4)c(F)cc3c1=O)OC1=C2CCC1
Log 1/C [1]: 4.75
Log 1/C [2]: 4.15
Log 1/C [3]: 3.54
Log 1/C [4]: 4.75

O=C(O)c1cn2c3c(c(N4CCNCC4)c(F)cc3c1=O)OC=C2COCc1ccccc1
Log 1/C [1]: 4.15
Log 1/C [2]: 3.55
Log 1/C [3]: 3.55
Log 1/C [4]: 4.15

CSc1cc2c(=O)c(C(=O)O)cn(C3CC3)c2c(SC)c1SC
Log 1/C [1]: 3.76
Log 1/C [2]: 4.36
Log 1/C [3]: 3.46
Log 1/C [4]: 4.96

O=C(O)c1cn(C2CC2)c2cc(N3CCN(C4CC4)CC3)c(F)cc2c1=O
Log 1/C [1]: 5.57
Log 1/C [2]: 7.08
Log 1/C [3]: 4.67
Log 1/C [4]: 6.17

C#CCN1CCN(c2c(F)cc3c(=O)c(C(=O)O)cn(C4CC4)c3c2Cl)CC1
Log 1/C [1]: 5.61
Log 1/C [2]: 6.83
Log 1/C [3]: 5.01
Log 1/C [4]: 6.21
